# This is a sample that favours compounds with a hit; in the whole collection about 3.5% have one here.
# MrgX1 allo act = human MrgX1 positive allosteric modulation, primary screen | Q96LB2 | MrgX1-HEK293, Fluo-4 calcium flux, FDSS; stronger effect = higher value | B-score at 10 µM | 310,000 compounds, 0.63% hits | AID 588675;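 active means plate-corrected calcium response at least 3 library SD above typical, normal starting fluorescence, not activating the receptor alone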;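 further: compound read alongside a low EC10 to EC30 dose of BAM8-22 agonist; peak minus trough fluorescence over baseline measured at the second addition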
# Target sequence (Q96LB2 whole entry, looked up): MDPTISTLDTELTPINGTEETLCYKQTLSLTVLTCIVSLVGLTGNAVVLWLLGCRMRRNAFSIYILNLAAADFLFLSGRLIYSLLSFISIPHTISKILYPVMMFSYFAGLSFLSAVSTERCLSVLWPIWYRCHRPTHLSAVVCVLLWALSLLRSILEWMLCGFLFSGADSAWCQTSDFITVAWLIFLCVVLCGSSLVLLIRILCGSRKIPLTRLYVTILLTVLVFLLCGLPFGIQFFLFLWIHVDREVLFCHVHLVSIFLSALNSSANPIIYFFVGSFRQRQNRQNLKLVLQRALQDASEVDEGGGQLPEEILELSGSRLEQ
# MrgX1 ag = human MrgX1 receptor agonism, primary screen. AID 588627. MrgX1-HEK293 cells, Fluo-4 calcium fluorescence, agonist mode; stronger effect = higher value. B-score at 10 µM. 310,000 compounds, 0.44% hits;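 active means calcium response B-score plate-corrected fluorescence ratio at least 3 library SD, with starting fluorescence B-score inside 5 SD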
#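 Test system: HEK293 cells stably expressing human MrgX1 receptor; amount: 15,000 cells per well; doses: compound delivered in addition one of three; times: overnight plating before 1 h dye loading; detection: Fluo-4 NW calcium-flux fluorescence, kinetic read; read-out basis: B-scored fluorescence response ratio; controls: positive and negative controls per plate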
# RGS4 pot = RGS4 potentiation or activation | HEK293 M3R/inducible RGS4, carbachol calcium flux Fluo4; stronger effect = lower value | B-score at 10 µM | 310,000 compounds, 0.92% hits;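 active means B-score of the integrated calcium signal more than 4 SD below the library mean, with starting fluorescence not abnormally high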;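 further: negative B-score means reduced calcium response which marks RGS4 activation or potentiation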
#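 Assay system: Inducible-RGS4 HEK293 cells carrying M3 receptor | Schedule: Compound preincubation 20 min at room temperature before agonist | Signal: Kinetic calcium fluorescence imaging with Fluo4-AM dye, 2 µM | Read-out basis: B score from integrated fluorescence ratio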
# RGS4 inh = inhibitors of human RGS4; 310,000 compounds, 0.45% hits; B-score at 10 µM; AID 463165; P49798; HEK293 M3R/RGS4 inducible, Fluo-4 calcium flux; stronger effect = higher value; triggered by carbachol at its EC20;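 active means B-score, a plate-corrected calcium signal, over three deviations above library mean, with baseline fluorescence within five deviations of library mean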;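 further: RGS4 expression induced by doxycycline in cells with stable M3 receptor; B-score is computed from the integrated fluorescence ratio over baseline after carbachol; higher B-score means a larger calcium signal and so more RGS4 inhibition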
# Target sequence (P49798 whole entry, looked up): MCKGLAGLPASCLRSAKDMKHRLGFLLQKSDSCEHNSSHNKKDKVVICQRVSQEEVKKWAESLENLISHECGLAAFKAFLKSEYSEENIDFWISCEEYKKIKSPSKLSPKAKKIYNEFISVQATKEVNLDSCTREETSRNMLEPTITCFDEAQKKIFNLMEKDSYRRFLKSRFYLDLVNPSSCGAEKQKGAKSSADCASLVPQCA
# MrgX1 antagonist = antagonists of human MrgX1 receptor; Q96LB2; MRGX1-HEK293 calcium flux, Fluo-4, BAM8-22 antagonism; stronger effect = lower value; B-score at 10 µM; 310,000 compounds, 1.3% hits;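 active means calcium-response B-score plate-corrected more than 3 library SD below zero, starting fluorescence within 5 deviations, no agonist response on first addition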;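 further: peak minus trough fluorescence over baseline after final BAM8-22 challenge near maximal dose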
# MrgX1 ant reconf = reconfirmed antagonist of human MrgX1 receptor signaling. shares compounds with MrgX1 antagonist. MrgX1-HEK293, BAM8-22 calcium flux, Fluo-4; stronger effect = lower value. remaining BAM8-22 calcium response % of control (stronger effect = lower value), % at 10 µM. 2,300 compounds, 19% hits. AID 602420;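 active means remaining agonist calcium response no higher than 100% minus 3 SD of agonist-only control wells, with starting fluorescence near control levels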;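 further: agonist BAM8-22 given at a near maximal EC90 to ECmax level; peak minus minimum fluorescence divided by baseline after agonist addition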
# HEK293 Ca flux = counter-screen for MrgX1 antagonists: effect in parental HEK293 cells. shares compounds with MrgX1 antagonist. Fluo-4 calcium fluorescence, FDSS. fluorescence ratio F(max-min)/F0 at 10 µM. 4,000 compounds, 2% hits. AID 624111;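 active means duplicate-averaged calcium fluorescence ratio at least three times the standard deviation of buffer wells, a nonspecific response in parental cells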
# HEK293 Ca counter = MrgX1 allosteric activator counter-screen hit in parental HEK293 cells. fluorescence ratio F(max-min)/F0 at 10 µM. parental HEK293 calcium flux, Fluo-4 fluorescence ratio; stronger effect = higher value. shares compounds with MrgX1 antagonist. 4,000 compounds, 0.4% hits;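 active means calcium fluorescence ratio, averaged over duplicates, at least 3 SD of the buffer-well ratio, meaning a nonspecific response in receptor-free cells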;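 further: untransfected parental HEK293 lacking MrgX1 used as counterscreen for MrgX1 allosteric activators; fluorescence change taken during the second addition on a kinetic imager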
# HEK293 Ca cntr2 = activity in parental HEK293 cells lacking MrgX1 receptor; shares compounds with MrgX1 antagonist; Fluo-4 calcium fluorescence (FDSS); stronger effect = higher value; fluorescence ratio F(max-min)/F0 at 10 µM; 4,000 compounds, 8.7% hits; AID 624115;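 active means calcium fluorescence ratio at least three times the spread of buffer wells, meaning a non-specific response in parental cells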
# An asterisk follows results filed as active; i = inactive; x = no result shown.
SMILES,MrgX1 allo act,MrgX1 ag,RGS4 pot,RGS4 inh,MrgX1 antagonist,MrgX1 ant reconf,HEK293 Ca flux,HEK293 Ca counter,HEK293 Ca cntr2
Cc1nc(N2CCOCC2)nc(OCCN(C)C)c1[N+](=O)[O-],i,i,i,i,i,x,x,x,x
CCc1nc2ccccc2n1CCC(C)C,i,i,i,i,-6.32*,i,i,i,i
O=C(NCc1ccccc1Cl)C(=O)c1cn(CC(=O)N2CCOCC2)c2ccccc12,i,i,i,i,i,x,x,x,x
CC(C)COc1ccc(C(=O)CCN2CCCCC2)cc1,i,i,i,i,i,x,x,x,x
Cc1ccc(S(=O)(=O)CCC(=O)OC(C)C(=O)N2CCc3ccccc32)cc1 (stereo not drawn),i,i,i,i,i,x,x,x,x
CN1CCN(c2ncnc3scc(-c4ccccc4Cl)c23)CC1,i,i,i,i,i,x,x,x,x
c1ccc(Nc2ccccc2Nc2ccccn2)nc1,i,i,i,i,-4.72*,78.4%*,i,i,i
Cc1ccc(NC(=O)CCN2C(=O)CSC2=O)c(C)c1,i,i,i,i,-4.64*,i,i,i,i
COc1ccc(C(=O)N/C(=C\c2cn(S(=O)(=O)N(C)C)c3ccccc23)C(=O)N2CCOCC2)cc1,i,i,i,i,i,x,x,x,x
Cc1ccc(NC(=O)CC2=NC(=O)C(CC(=O)Nc3ccccc3F)S2)cc1 (stereo not drawn),i,i,i,i,-4.91*,i,i,i,i
CCOc1cc(C(=O)NC(=S)Nn2cnnc2)cc(OCC)c1OCC,i,i,i,i,-4.53*,i,i,i,i
Cc1nn(-c2ccccc2)c2nc(-c3ccncc3)cc(C(=O)NCc3ccco3)c12,i,i,i,i,-5.9*,i,i,i,i
COc1cccc(-n2nnc3c(=O)n(CC(=O)N4CCC(Cc5ccccc5)CC4)cnc32)c1,i,i,i,i,-7.53*,i,i,i,i
Cc1ccccc1OCCCN1CCCC1,i,i,i,i,-7.22*,i,i,i,i
CCCCNc1c(N)n(CCC)c(=O)[nH]c1=O,i,i,i,i,i,x,x,x,x
O=S(=O)(NC1CCCCC1N1CCN(c2ccccc2F)CC1)c1ccc(Cl)cc1 (stereo not drawn),i,i,i,i,-9.64*,i,i,i,i
COc1cccc(CN2CCNC(=O)C2CC(=O)N(C)C2CCOCC2)c1OC (stereo not drawn),i,i,i,i,i,x,x,x,x
O=C(COC(=O)c1ccc2c(c1)C(=O)N(Cc1ccncc1)C2=O)Nc1cccc2ccccc12,i,i,i,i,i,x,x,x,x
Cc1nn(C)c(C)c1CNC(=O)c1nn2c(c1Cl)NC(c1cccs1)CC2C(F)(F)F (stereo not drawn),i,i,i,i,-8.71*,i,i,i,i
CCN1CCc2c(sc(NC(=O)Nc3ccc(Cl)c(Cl)c3)c2C(N)=O)C1,i,i,x,x,i,x,x,x,x
COc1cc(OC)c(NS(=O)(=O)c2cc(Br)cnc2N)cc1Cl,i,i,i,i,i,x,x,x,x
CCN(CC)S(=O)(=O)c1cc(NC(=O)CN2C(=O)NC3(CCCc4ccccc43)C2=O)ccc1C (stereo not drawn),i,i,i,i,-6.07*,85.3%*,i,i,i
Cc1ncc(CO)c2c1Oc1nc(-c3ccccc3)nc(SCC(=O)N3CCOCC3)c1C2,i,i,i,i,i,x,x,x,x
COCCN(C(=O)COC(=O)/C=C/c1cccs1)c1c(N)n(Cc2ccccc2)c(=O)[nH]c1=O,i,i,i,i,-11.6*,69.0%*,i,i,i
CC1(C)C2CC[C@]3(C)C(CC=C4[C@@H]5C[C@@](C)(CO)[C@@H](O)C[C@]5(C(=O)O)CC[C@]43C)[C@@]2(C)CC[C@@H]1O (stereo partly drawn),i,i,i,i,i,x,x,x,x
SMILES,MrgX1 allo act,MrgX1 ag,RGS4 pot,RGS4 inh,MrgX1 antagonist,MrgX1 ant reconf,HEK293 Ca flux,HEK293 Ca counter,HEK293 Ca cntr2
CN1CCN(c2ccc(Cl)cc2NS(=O)(=O)c2ccccc2Cl)CC1,i,i,i,i,-5.3*,81.4%*,i,i,i
CCc1ccc(OCC(=O)NC(C)C)cc1,i,i,i,i,i,x,x,x,x
NC(=O)CC[C@@H]1NC(=O)[C@@H]2CCCN2C(=O)c2cc([N+](=O)[O-])cc(I)c2NCCCC[C@@H](C(=O)NC(CC(=O)O)C(N)=O)NC1=O (stereo partly drawn),i,i,i,i,i,x,x,x,x
COc1cc2c(cc1OC)CN(C(=S)Nc1ccc(C)cc1C)CC2,i,i,i,i,i,x,x,x,x
Cc1c(CCOC(=O)c2ccc([N+](=O)[O-])cc2)sc[n+]1CC(=O)c1ccccc1,i,i,i,i,i,x,x,x,x
CC1CCCCC1NC(=O)c1cccc(S(=O)(=O)N2CCN(Cc3ccccc3)CC2)c1 (stereo not drawn),i,i,i,i,-6.13*,i,i,i,i
Cc1cc2nc3n(c2cc1C)CC1CC(C(=O)NCc2cccc(C(F)(F)F)c2)N(C)C31 (stereo not drawn),i,i,i,i,-5.49*,i,i,i,i
COc1ccc(OC)c(C(=O)/C=C/c2cccnc2)c1,i,i,i,i,i,x,x,x,x
CC1Sc2ccc(S(=O)(=O)CCC(=O)NCc3ccc(Cl)cc3)cc2NC1=O (stereo not drawn),i,i,i,i,i,x,x,x,x
O=S(=O)(c1ccc(F)cc1)N1CCC(N2CCCCCC2)CC1,i,i,i,i,-11*,i,i,i,i
Cc1ccccc1NC(=O)CCN1CCN(Cc2ccccc2)CC1,i,i,i,i,i,x,x,x,x
CC(=O)Nc1ccc(S(=O)(=O)Nc2nc3nc(-c4ccccc4)cc(-c4ccccc4)n3n2)cc1,i,i,i,i,-6.38*,81.4%*,i,i,i
CSCCC(NC(=O)c1ccc([N+](=O)[O-])cc1Cl)C(=O)OC(C)C(=O)NCc1ccco1 (stereo not drawn),i,i,i,i,i,x,x,x,x
NC(=O)c1cc2c3ccccc3ccn2c1-c1ccccc1,i,i,i,i,-5.7*,i,i,i,i
Cc1ccccc1NC(=O)CSCc1cc(=O)n2ccsc2n1,i,i,i,i,i,x,x,x,x

# Assay outcomes: PubChem, Johns Hopkins Ion Channel Center
